The record followed here is ChEMBL document CHEMBL3351394 (J Med Chem, 2014).

Active and inactive are the calls of the source. No cut-off for these calls is given here.

The first test concerns the target T1, Bile acid receptor (Homo sapiens, UniProt Q96RI1).
T1 sequence (Q96RI1 whole entry): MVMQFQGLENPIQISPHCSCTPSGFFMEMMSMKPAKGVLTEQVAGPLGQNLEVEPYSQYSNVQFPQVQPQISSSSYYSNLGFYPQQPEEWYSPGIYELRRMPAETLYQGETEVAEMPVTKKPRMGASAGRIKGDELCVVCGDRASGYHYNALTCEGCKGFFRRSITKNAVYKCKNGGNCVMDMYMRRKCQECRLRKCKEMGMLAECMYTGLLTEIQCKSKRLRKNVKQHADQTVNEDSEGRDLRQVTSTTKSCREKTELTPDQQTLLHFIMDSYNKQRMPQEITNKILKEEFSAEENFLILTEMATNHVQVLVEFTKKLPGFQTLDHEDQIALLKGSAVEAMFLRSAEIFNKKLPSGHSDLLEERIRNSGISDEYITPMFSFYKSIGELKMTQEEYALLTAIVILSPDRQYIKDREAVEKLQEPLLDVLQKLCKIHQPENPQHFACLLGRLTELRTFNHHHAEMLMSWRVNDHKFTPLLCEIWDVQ
The experiment in a line: Agonist activity at human FXR expressed in human HeLa cells assessed as receptor activation by BSEP promoter-driven firefly luciferase reporter gene assay. It is filed as cell-based. Conditions: hela.
As to `CC(C)(C)c1ccc(NC(=O)c2ccccc2NC(=O)c2cccc(C(=O)O)c2)cc1`, the EC50 entry is given as “Not Active”.

The test is the same for the next values; noted with them: read-out: EC50.
In the case of `O=C(O)c1cccc(NC(=O)c2ccccc2NC(=O)c2ccc3c(c2)OCO3)c1`, the EC50 is 10 µM. With `COc1cccc(NC(=O)c2ccccc2NC(=O)c2ccc(C(C)(C)C)cc2)c1`, the half-maximal effective concentration (EC50) amounted to 0.38 µM. With `Cc1ccc(NC(=O)c2ccc(Cl)cc2NC(=O)c2ccc(C(C)(C)C)cc2)cc1C(=O)O`, the EC50 worked out at 0.11 µM. In the case of `O=C(O)c1cccc(NC(=O)c2ccccc2NC(=O)c2ccc(Br)cc2)c1`, the EC50 was determined as 3.7 µM. Turning to `CC(C)(C)c1ccc(C(=O)Nc2ccccc2C(=O)Nc2cccc(C#N)c2)cc1`, the EC50 worked out at 0.23 µM.

On to `COc1ccc(C(=O)O)cc1NC(=O)c1ccccc1NC(=O)c1ccc(C(C)(C)C)cc1`, for which the EC50 came to 4.7 µM.

For the compound `CC(C)(C)c1ccc(C(=O)Nc2ccccc2C(=O)Nc2cccc(-c3nnn[nH]3)c2)cc1`, the EC50 was found to be 2.9 µM.

Consider `Cc1ccc(NC(=O)c2ccccc2NC(=O)c2ccc(C(C)(C)C)cc2)cc1C(=O)O`, for which the EC50 worked out at 0.045 µM. Take `CC(=O)c1cccc(NC(=O)c2ccccc2NC(=O)c2ccc(C(C)(C)C)cc2)c1`: the concentration for a half-maximal effect (EC50) is 0.48 µM. With `CC(C)(C)c1ccc(C(=O)Nc2ccccc2C(=O)Nc2cccc(CC(=O)O)c2)cc1`, the concentration giving a half-maximal response (EC50) amounted to 0.42 µM.

As to `CSc1cccc(NC(=O)c2ccccc2NC(=O)c2ccc(C(C)(C)C)cc2)c1`, the concentration for a half-maximal effect (EC50) came to 0.2 µM. The same measure, in the same setting: as for `O=C(/C=C/c1ccccc1)Nc1ccccc1C(=O)Nc1cccc(C(=O)O)c1`, the figure is 5.2 µM; as for `CC(C)(C)c1ccc(C(=O)Nc2ccccc2C(=O)Nc2cc(C(=O)O)ccc2Cl)cc1`, 1.1 µM. In the case of `CC(C)(C)c1ccc(C(=O)Nc2ccccc2C(=O)Nc2cccc(CCC(=O)O)c2)cc1`, the EC50 is 0.064 µM. As for `Cc1c(NC(=O)c2ccccc2NC(=O)c2ccc(C(C)(C)C)cc2)cccc1C(=O)O`, the EC50 worked out at 0.042 µM. On to `CC(C)(C)c1ccc(C(=O)Nc2ccccc2C(=O)Nc2ccc(Cl)c(C(=O)O)c2)cc1`, for which the EC50 turned out to be 0.28 µM.

On to `COc1ccc(C(=O)Nc2ccc(C)c(C(=O)O)c2)c(NC(=O)c2ccc(C(C)(C)C)cc2)c1`, for which the EC50 was determined as 0.087 µM. As for `Cc1ccc(C(=O)Nc2ccc(C)c(C(=O)O)c2)c(NC(=O)c2ccc(C(C)(C)C)cc2)c1`, the EC50 is 0.043 µM. For `COc1ccc(NC(=O)c2ccccc2NC(=O)c2ccc(C(C)(C)C)cc2)cc1C(=O)O`, the EC50 turned out to be 0.047 µM. Regarding `CC(C)(C)c1ccc(C(=O)Nc2ccccc2C(=O)Nc2cccc(C(=O)O)c2)cc1`, the EC50 was determined as 0.28 µM. On to `CC(C)(C)c1ccc(C(=O)Nc2cc(Cl)ccc2C(=O)Nc2cccc(C(=O)O)c2)cc1`, for which the EC50 is 0.047 µM. Same read-out and setting: as for `O=C(O)c1cccc(NC(=O)c2ccccc2NC(=O)c2ccc(C(F)(F)F)cc2)c1`, the figure is 6.9 µM. `Cc1ccc(C(=O)Nc2cccc(C(=O)O)c2)c(NC(=O)c2ccc(C(C)(C)C)cc2)c1`: the half-maximal effective concentration (EC50) stood at 0.061 µM.

`O=C(O)c1cccc(NC(=O)c2ccccc2NC(=O)c2ccc(C(F)(F)F)c(F)c2)c1`: the concentration giving a half-maximal response (EC50) was found to be 5 µM. As for `CC(C)(C)c1ccc(C(=O)Nc2ccccc2C(=O)Nc2cc(C(=O)O)ccc2F)cc1`, the EC50 stood at 0.48 µM.

Take `O=C(O)c1cccc(NC(=O)c2ccccc2NC(=O)c2ccc3c(c2)OCCO3)c1`: the EC50 is 4.9 µM. With `CC(C)(C)c1ccc(C(=O)Nc2cc(Br)ccc2C(=O)Nc2cccc(C(=O)O)c2)cc1`, the EC50 is 0.048 µM.

Turning to `CC(C)(C)c1ccc(C(=O)Nc2ccccc2C(=O)Nc2cccc(C(N)=O)c2)cc1`, the EC50 stood at 0.074 µM. On to `COc1ccc(NC(=O)c2ccccc2NC(=O)c2ccc(C(C)(C)C)cc2)cc1OC`, for which the EC50 came to 0.071 µM. `CC(C)(C)c1ccc(C(=O)Nc2ccccc2C(=O)Nc2ccc(Br)c(C(=O)O)c2)cc1`: the EC50 came out at 0.15 µM.

In another test the target is T2, Bile acid receptor (Homo sapiens) (UniProt Q96RI1).
T2 sequence (whole entry): T1 sequence (Q96RI1 whole entry)
The experiment in a line: Agonist activity at human FXR expressed in human HeLa cells assessed as receptor activation at 30 uM by BSEP promoter-driven firefly luciferase reporter gene assay relative to 3 uM GW4064. It is filed as cell-based.
Details: not given
Put shortly: (§1)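 HeLa cells were calcium-phosphate transfected with pcDNA3-hFXR, pSG5-hRXR, a BSEP-promoter firefly luciferase (BSEP-pGL3) and pRL-SV40, then kept in 0.5% charcoal-stripped FCS. 24 h post-transfection, compound in 0.1% DMSO was added for 24 h; in antagonist mode it was given in competition with GW4064. Dual-luciferase firefly/renilla RLU gave fold over untreated and activity relative to 3 μM GW4064. Triplicate wells, ≥3 independent runs.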
Take `COc1ccc(NC(=O)c2ccc(C(C)(C)C)cc2)c(C(=O)Nc2cccc(C(=O)O)c2)c1`: the result was inactive. Turning to `COc1cc(NC(=O)c2ccccc2NC(=O)c2ccc(C(C)(C)C)cc2)cc(OC)c1OC`, the result was inactive. Turning to `O=C(O)c1cccc(NC(=O)c2ccccc2NC(=O)c2cc(C(F)(F)F)cc(C(F)(F)F)c2)c1`, the result was inactive. `CC(C)(C)c1ccc(C(=O)Nc2cc([N+](=O)[O-])ccc2C(=O)Nc2cccc(C(=O)O)c2)cc1`: the result was inactive. With `CC(C)(C)c1ccc(C(=O)Nc2c(Cl)cccc2C(=O)Nc2cccc(C(=O)O)c2)cc1`, the result was inactive.

As for `Cc1ccc(C(=O)O)cc1NC(=O)c1ccccc1NC(=O)c1ccc(C(C)(C)C)cc1`, the result was inactive.

`CC(C)(C)c1ccc(C(=O)Nc2cccc(Cl)c2C(=O)Nc2cccc(C(=O)O)c2)cc1`: the outcome was inactive. With `CC(C)(C)c1ccc(C(=O)Nc2ccccc2C(=O)Nc2ccc([N+](=O)[O-])c(C(=O)O)c2)cc1`, the outcome was inactive. Same read-out and setting: the value for `O=C(Cc1ccccc1)Nc1ccccc1C(=O)Nc1cccc(C(=O)O)c1` was “inactive”; that for `Nc1ccccc1C(=O)Nc1cccc(C(=O)O)c1` was “inactive”.

The target of the next test is T1, Bile acid receptor. The experiment in a line: Antagonist activity at human FXR expressed in human HeLa cells assessed as inhibition of receptor activation by BSEP promoter-driven firefly luciferase reporter gene assay.
Details: not given
It is filed as cell-based. Put shortly:
as §1
Turning to `COc1ccc(NC(=O)c2ccc(C(C)(C)C)cc2)c(C(=O)Nc2cccc(C(=O)O)c2)c1`, the IC50 came out at 15.1 µM. The same measure, in the same setting: the value for `CC(C)(C)c1ccc(C(=O)Nc2ccc(Cl)cc2C(=O)Nc2cccc(C(=O)O)c2)cc1` was 12.3 µM.

Another test has as its target T2, Bile acid receptor (Homo sapiens). Kind of test: Antagonist activity at human FXR expressed in human HeLa cells assessed as inhibition of receptor activation by BSEP promoter-driven firefly luciferase reporter gene assay relative to untreated control. It is filed as cell-based. To be noted: concentration not given here. The procedure, abridged:
as §1
As for `COc1ccc(NC(=O)c2ccc(C(C)(C)C)cc2)c(C(=O)Nc2cccc(C(=O)O)c2)c1`, the inhibition is 10%. Consider `CC(C)(C)c1ccc(C(=O)Nc2ccc(Cl)cc2C(=O)Nc2cccc(C(=O)O)c2)cc1`, for which the inhibition amounted to 15%.

Another test shares this target. The experiment in a line: Agonist activity at FXR in human HepG2 cells assessed as induction of BSEP mrNA expression at 3 uM by quantitative PCR method. It is filed as cell-based.
Details: not given
The procedure, abridged:
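HepG2 cells were seeded at 2 × 10⁶ per well. After 24 h they were switched to MEM with 1% charcoal-stripped FCS, and 24 h later dosed with compound (0.1, 0.3, 1, 3, 10 μM; 0.1% DMSO final) for 24 h. Total RNA was reverse transcribed and analysed by qPCR, GAPDH-normalized, ΔΔCt method. Samples were run in duplicate in ≥4 independent experiments.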
`CC(C)c1onc(-c2c(Cl)cccc2Cl)c1COc1ccc(/C=C/c2cccc(C(=O)O)c2)c(Cl)c1`: the Activity amounted to 1520%.
